Measurements as given in ChEMBL document CHEMBL3822365, “Probing the Anticancer Action of Oridonin with Fluorescent Analogues: Visualizing Subcellular Localization to Mitochondria” (J Med Chem, 2016).
The source made the active and inactive calls. The calls are words filed in the database; no cut-off is given here.

Experiments:
[1] = Cytotoxicity against human Bel7402 cells assessed as growth inhibition at 100 uM after 72 hrs by MTT assay; type: functional; settings: Bel-7402, 72 h, read-out: GI
Outline: (§1)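 Bel-7402 cells exposed to compound for 72 h, then MTT read-out of percent growth inhibition at the single stated concentration. Values are the mean of three independent experiments.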

[2] = Cytotoxicity against human Bel7402 cells assessed as growth inhibition at 10 uM after 72 hrs by MTT assay; type: functional; settings: Bel-7402, 72 h, read-out: GI; outline: as §1
[3] = Cytotoxicity against human Bel7402 cells assessed as growth inhibition at 1 uM after 72 hrs by MTT assay; type: functional; settings: Bel-7402, 72 h, read-out: GI; outline: as §1
HepG2 [4] = assay: Cytotoxicity against human HepG2 cells assessed as inhibition of cell proliferation after 72 hrs by MTT assay; type: functional, cell-based; settings: HepG2, 72 h
Outline: (§2)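 Log-phase cells seeded at 5 × 10^4 cells/mL and exposed to compound for 72 h at 37 °C, 5% CO2. MTT (5 mg/mL) added for a further 4 h, formazan dissolved in DMSO, OD read at 490 nm. Negative reference 0.1% DMSO, positive reference paclitaxel. IC50 given as mean ± SD, n = 3.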

A549 [5] = assay: Cytotoxicity against human A549 cells assessed as inhibition of cell proliferation after 72 hrs by MTT assay; type: functional, cell-based; settings: A549, 72 h; outline: as §2
HeLa = assay: Cytotoxicity against human HeLa cells assessed as inhibition of cell proliferation after 72 hrs by MTT assay; type: functional, cell-based; outline: as §2
HepG2 [6] = assay: Drug uptake in human HepG2 cells at 5 uM after 1 hr by inverted confocal microscopy; type: ADME, cell-based; settings: hepg2, 1 h
Outline: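 HepG2 cells were incubated with probe at 5 μM for 1 h and then examined by fluorescence microscopy for intracellular staining.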

HepG2 [7] = assay: Drug uptake in human HepG2 cells at 1 uM after 5 mins by inverted confocal microscopy; type: ADME, cell-based; settings: hepg2, 5 min
A549 [8] = assay: Drug uptake in human A549 cells at 1 uM after 5 mins by inverted confocal microscopy; type: ADME, cell-based; settings: a549, 5 min
HepG2 [9] = assay: Drug uptake in human HepG2 cells at 1 uM after 12 hrs by inverted confocal microscopy; type: ADME, cell-based; settings: hepg2, 12 h
Outline: (§3)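 Live A549 or HepG2 cells were given 1 μM probe for 12 h and washed with media. Confocal imaging used ex 405/em 460 nm at 40× on an inverted microscope. Each experiment was repeated three times.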

[10] = Drug uptake in human A549 cell cytoplasm at 1 uM after 12 hrs by inverted confocal microscopy; type: ADME, cell-based; settings: a549, 12 h; outline: as §3
[11] = Drug uptake in mitochondria of human A549 cells at 1 uM after 1 hr by MitoTracker staining based confocal laser scanning microscopy; type: ADME; settings: a549, 1 h
Outline: (§4)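 A549 cells were treated with 1 μM probe for 1, 3, 12 or 24 h and washed in PBS. They were then stained with MitoTracker Red CMXRos (200 nM, 0.5 h), washed in cold PBS, fixed with paraformaldehyde and imaged by confocal laser scanning microscopy. Mitochondrial overlap was quantified as Pearson's coefficient (Rr).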

[12] = Drug uptake in mitochondria of human A549 cells at 1 uM after 12 hrs by MitoTracker staining based confocal laser scanning microscopy; type: ADME; settings: a549, 12 h; outline: as §4
[13] = Drug uptake in mitochondria of human A549 cells at 1 uM after 24 hrs by MitoTracker staining based confocal laser scanning microscopy; type: ADME; settings: a549, 24 h; outline: as §4
A549 [14] = assay: Dissipation of mitochondrial membrane potential in human A549 cells at 1 uM by JC-1 staining based confocal microscopy; type: functional, cell-based; settings: TDE = time-dependent effect
Outline: (§5)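 A549 cells were exposed to 1 μM compound for 12 to 48 h. They were then loaded with JC-1 at 10 μg/mL for 30 min at 37 °C and washed in PBS for 5 min. Aggregate (red, ex 525/em 600 nm) and monomer (green, ex 490/em 535 nm) signals were read by microplate reader or confocal microscope. Value is the red:green ratio, 10000 cells per condition, mean ± SD of three independent experiments.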

A549 [15] = assay: Dissipation of mitochondrial membrane potential in human A549 cells assessed as ratio of red to green fluorescence at 1 uM after 12 to 48 hrs by JC-1 staining based confocal microscopy; type: functional; outline: as §5
A549 [16] = assay: Dissipation of mitochondrial membrane potential in human A549 cells assessed as ratio of red to green fluorescence at 1 uM after 48 hrs by JC-1 staining based confocal microscopy; type: functional; outline: as §5
A549 [17] = assay: Drug uptake in human A549 cells at 1 uM preincubated with oridonin for 24 hrs followed by compound addition measured after 1 hr by confocal microscopy; type: ADME, cell-based; settings: a549, 1 h
A549 [18] = assay: Drug uptake in human A549 cells at 1 uM preincubated with compound 25 for 24 hrs followed by compound addition measured after 1 hr by confocal microscopy; type: ADME, cell-based; settings: a549, 1 h
A549 [19] = assay: Drug uptake in human A549 cells at 1 uM preincubated with compound 26 for 24 hrs followed by compound addition measured after 1 hr by confocal microscopy; type: ADME, cell-based; settings: a549, 1 h
HepG2 [20] = assay: Drug uptake in human HepG2 cells at 50 to 100 uM after 1 hr by inverted confocal microscopy; type: ADME, cell-based; settings: hepg2, 1 h
Outline: (§6)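 HepG2 cells incubated with probe for 1 h, then intracellular fluorescence imaged by fluorescence microscopy.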

HepG2 [21] = assay: Drug uptake in human HepG2 cells at 20 uM after 1 hr by inverted confocal microscopy; type: ADME, cell-based; settings: hepg2, 1 h; outline: as §6
A549 [22] = assay: Dissipation of mitochondrial membrane potential in human A549 cells at 20 uM after 1 to 48 hrs by […]; type: functional, cell-based
K562 = assay: Antiproliferative activity against human K562 cells; type: functional, cell-based
[23] = Antiproliferative activity against human NCI-H929 cells assessed as reduction in cell viability after 24 to 72 hrs by MTT assay; type: functional, cell-based
A549 [24] = assay: Dissipation of mitochondrial membrane potential in human A549 cells at 10 uM after 36 hrs by JC-1 staining based confocal microscopy; type: functional, cell-based
Outline: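 A549 cells were exposed to 10 μM compound for 36 h or left untreated. They were then loaded with 10 μg/mL JC-1 for 30 min at 37 °C and washed 5 min in PBS. The red-to-green fluorescence shift was viewed by confocal microscopy. Done in triplicate.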

A549 [25] = assay: Induction of apoptosis in human A549 cells assessed as cytochrome c release from mitochondria to cytosol at 3 uM after 24 to 48 hrs by MitoTracker probe/DAPI staining based confocal laser scanning microscopy; type: functional, cell-based
Outline: (§7)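 A549 cells exposed to compound for 24 or 48 h, then stained with MitoTracker Red for 30 min. Cells fixed in 4% formaldehyde, permeabilized with 0.2% Triton X-100 and blocked in 5% BSA for 1 h. Anti-cytochrome c primary antibody applied overnight at 4 °C, then Alexa Fluor 488 goat anti-rabbit for 2 h. DAPI nuclear counterstain, imaged by confocal microscopy.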

A549 [26] = assay: Induction of apoptosis in human A549 cells assessed as cytochrome c release from mitochondria to cytosol at 5 uM after 24 to 48 hrs by MitoTracker probe/DAPI staining based confocal laser scanning microscopy; type: functional, cell-based; outline: as §7

Row | Compound | inhibition of growth at 100 µM [1] [%] | inhibition of growth at 10 µM [2] [%] | inhibition of growth at 1 µM [3] [%] | IC50 (HepG2 [4]) [µM] | IC50 (A549 [5]) [µM] | IC50 (HeLa) [µM] | further results
1 | C=C1C(=O)[C@]23[C@H](OC(=O)CCCC(=O)OCCCCOC(=O)c4cc5ccc(N(CC)CC)cc5oc4=O)[C@H]1CC[C@H]2[C@@]12CO[C@@]3(O)[C@@H](O)[C@@H]1C(C)(C)CC[C@@H]2O | 93.8 | 94 | 88.6 | 2.6 | 5.1 | 2 | Drug uptake (HepG2 [6]): Active; Drug uptake (HepG2 [7]): Active; Drug uptake (A549 [8]): Active; Drug uptake (HepG2 [9]): Active; Drug uptake [10]: Active; Drug uptake [11]: Active; Drug uptake [12]: Active; Drug uptake [13]: Not Active; Activity (A549 [14]): tde; Ratio (A549 [15]): 1.496; Ratio (A549 [16]): 0.312; Activity (A549 [17]): Not Active; Drug uptake (A549 [18]): Not Active; Drug uptake (A549 [19]): Active
2 | C=C1C(=O)[C@]23[C@H](OC(=O)CCCC(=O)OCCOCCOC(=O)c4cc5ccc(N(CC)CC)cc5oc4=O)[C@H]1CC[C@H]2[C@@]12CO[C@@]3(O)[C@@H](O)[C@@H]1C(C)(C)CC[C@@H]2O | 94.6 | 70.1 | 1.4 |  |  |  | 
3 | CCN(CC)c1ccc2cc(C(=O)OCCO)c(=O)oc2c1 | 9.5 | 3.7 | 0.7 |  |  |  | Drug uptake (HepG2 [20]): Not Active
4 | CCN(CC)c1ccc2cc(C(=O)OCCCCOC(=O)CCCC(=O)O[C@@H]3[C@H]4CC[C@H]5[C@@]67CO[C@@](O)([C@@H](O)[C@@H]6C(C)(C)CC[C@@H]7O)[C@@]35C(=O)[C@@H]4C)c(=O)oc2c1 | 37.2 | 3.7 | 1.8 | 144 | 78 | 79.6 | Drug uptake (HepG2 [21]): Not Active; Activity (A549 [22]): inactive
5 | C=C1C(=O)[C@]23[C@H](OC(=O)CCC(=O)OCCOC(=O)c4cc5ccc(N(CC)CC)cc5oc4=O)[C@H]1CC[C@H]2[C@@]12CO[C@@]3(O)[C@@H](O)[C@@H]1C(C)(C)CC[C@@H]2O | 94.4 | 72.4 | 11.5 |  |  |  | 
6 | C=C1C(=O)[C@]23C[C@H]1CC[C@H]2[C@]1(COC3=O)[C@@H](OC(C)=O)CCC(C)(C)[C@H]1CO |  |  |  |  |  |  | IC50 (K562): 3.56 µM
7 | C=C1C(=O)[C@]23[C@H](O)[C@H]1CC[C@H]2[C@]12CCCC(C)(C)[C@H]1[C@H](O)[C@@]3(O)OC2 |  |  |  |  |  |  | IC50 [23]: 850 nM
8 | C=C1C(=O)[C@]23[C@H](OC(=O)CCCCCCC)[C@H]1CC[C@H]2[C@@]12CO[C@@]3(O)[C@@H](O)[C@@H]1C(C)(C)CC[C@@H]2O | 94.7 | 92.7 | 57.5 |  |  |  | 
9 | C=C1C(=O)[C@]23[C@H](O)[C@H]1CC[C@H]2[C@@]12CO[C@]3(O)[C@@H](O)[C@@H]1C(C)(C)CC[C@@H]2O [ORIDONIN] | 94.6 | 94.8 | 37.9 | 15.2 | 10.4 | 17.8 | Activity (A549 [24]): Active; Activity (A549 [25]): Active; Activity (A549 [26]): Active
10 | C[C@H]1C(=O)[C@]23[C@H](O)[C@H]1CC[C@H]2[C@@]12CO[C@@]3(O)[C@@H](O)[C@@H]1C(C)(C)CC[C@@H]2O | 57.2 | 4.2 | 2.1 | 70.6 | 67 | 52.7 | 
11 | C=C1C(=O)[C@]23[C@H](OC(=O)CCC(=O)OCCOC(=O)Cc4cc(=O)oc5cc(N(C)C)ccc45)[C@H]1CC[C@H]2[C@@]12CO[C@@]3(O)[C@@H](O)[C@@H]1C(C)(C)CC[C@@H]2O | 93.3 | 46.4 | 1.1 | 8.8 | 11.2 | 4.6 | Drug uptake (HepG2 [6]): Active; Drug uptake (HepG2 [9]): Active; Drug uptake [10]: Active
12 | C=C1C(=O)[C@]23[C@H](OC(=O)CCCC(=O)OCCOC(=O)c4cc5ccc(N(CC)CC)cc5oc4=O)[C@H]1CC[C@H]2[C@@]12CO[C@@]3(O)[C@@H](O)[C@@H]1C(C)(C)CC[C@@H]2O | 94.6 | 85 | 4.9 |  |  |  | 
13 | C=C1C(=O)[C@]23[C@H](OC(=O)Cc4cc(=O)oc5cc(N(C)C)ccc45)[C@H]1CC[C@H]2[C@@]12CO[C@@]3(O)[C@@H](O)[C@@H]1C(C)(C)CC[C@@H]2O | 92.4 | 94.5 | 13.6 |  |  |  | 
14 | C=C1C(=O)[C@]23[C@H](OC(=O)CCCC(=O)OCCCOC(=O)c4cc5ccc(N(CC)CC)cc5oc4=O)[C@H]1CC[C@H]2[C@@]12CO[C@@]3(O)[C@@H](O)[C@@H]1C(C)(C)CC[C@@H]2O | 94.6 | 89.9 | 2.7 |  |  |  | 
